The values below come from publication PMC10784704 (The Journal of Biological Chemistry, 2023).

The data set addresses T1, neutrophil elastase (NE) (Homo sapiens, UniProt P08246).
T1 sequence (P08246 30-267): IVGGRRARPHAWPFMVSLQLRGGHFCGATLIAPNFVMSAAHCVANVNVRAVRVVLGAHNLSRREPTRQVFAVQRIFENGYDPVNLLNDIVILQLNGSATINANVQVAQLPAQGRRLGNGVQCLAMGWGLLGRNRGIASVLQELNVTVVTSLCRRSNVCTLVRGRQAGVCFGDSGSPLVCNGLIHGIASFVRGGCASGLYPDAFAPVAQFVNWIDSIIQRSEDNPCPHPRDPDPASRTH
As to the kind of experiment: Longitudinal NE digestion of rCBG and asialo-rCBG. The data set is classed as in vitro ADME. Particulars: rCBG/NE 25:1 (w/w), on ice, 480 s incubation period; trypsin digest, LC-MS/MS. Summed up:
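Recombinant CBG, native or desialylated with neuraminidase A (40 U, overnight, 37 °C), digested with NE at 25:1 (w/w) on ice for 15, 30, 60, 120, 240 and 480 s. Stopped with 1 mM PMSF (8 min, ice), reduced with DTT, alkylated with IAA, and trypsin-digested at 20:1 (w/w) overnight at 37 °C. LC-MS/MS tracked intact and cleaved RCL peptides (unoccupied, sialo- and asialo-O-glycosylated). Mean + SD, n = 3.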

B1: rCBG: Polyhistidine-tagged recombinant human CBG expressed in HEK293 cells (Sino Biological) (protein, UniProt P08185 23-405, looked up)
Corticosteroid-binding …: MDPNAAYVNMSNHHRGLASANVDFAFSLYKHLVALSPKKNIFISPVSISMALAMLSLGTCGHTRAQLLQGLGFNLTERSETEIHQGFQHLHQLFAKSDTSLEMTMGNALFLDGSLELLESFSADIKHYYESEVLAMNFQDWATASRQINSYVKNKTQGKIVDLFSGLDSPAILVLVNYIFFKGTWTQPFDLASTREENFYVDETTVVKVPMMLQSSTISYLHDSELPCQLVQMNYVGNGTVFFILPDKGKMNTVIAALSRDTINRWSAGLTSSQVDLYIPKVTISGVYDLGDVLEEMGIADLFTNQANFSRITQDAQLKSSKVVHKAVLQLNEEGVDTAGSTGVTLNLTSKPIILRFNQPFIIMIFDHFTWSSLFLARVMNPV
modifications: polyhistidine tag
For the molecule B1, the “Effect of Thr345 O-glycans on NE proteolysis reaction” value is “strongly inhibit”.

B2: asialo-rCBG: sialic acid-deficient glycoform of rCBG generated through exhaustive sialidase (neuraminidase A) treatment (protein, UniProt P08185 23-405, looked up)
Corticosteroid-binding …: B1 Corticosteroid-binding …
modifications: His tag; desialylated by neuraminidase
Turning to B2, the “Effect of Thr345 O-glycans on NE proteolysis reaction” value is on record as “strongly inhibit”.
